Screens (PubChem BioAssay)
STAT3 inh: STAT3 signaling inhibition | U3A cells, IL-6 STAT3-luciferase reporter, luminescence; host cell line lacks STAT1 | inhibition, % at 5.5 µM | hit rate 0.89% among 190,000 | AID 862;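 active = inhibition above the mean inhibition across all screened compounds plus 3 SD, cut at about 44% in these data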
STAT1 act-1: increases IFN-gamma driven STAT1 reporter signal; hit rate 2.6% among 200,000; AID 932; NIH 3T3 STAT1-luciferase reporter, luminescence; 100% = IFN-gamma alone, no compound; activation (% of control), % at 5.5 µM;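 active = activation above the screen-wide mean activation plus 3 SD, cut at about 130% in these data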
STAT3 act-1: STAT3 signaling activation; activation (% of control), % at 5.6 µM; hit rate 0.91% among 190,000; U3A cells, IL-6 STAT3-luciferase reporter, luminescence; 100% = signal with IL-6 EC80 alone;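 active = activation above the screen-wide mean of compound activation plus 3 SD, cut at about 130% in these data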
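Material: human STAT1-deficient U3A cells with stable STAT3-luciferase reporter / Probe or stimulus: IL-6 stimulus at 33 ng/mL final / Schedule: 1 h compound pre-exposure, 6 h IL-6 stimulation, 37 °C / Technique: luminescence / Read-out basis: percent of IL-6-only median luminescence / Control set: IL-6-only high control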
NF-kB neuron act: NF-kB expression increase, human neuronal cells. NF-kB reporter expression; stronger effect = higher value. fold change at 12.5 µM. hit rate 1.6% among 190,000; in the data active = fold change above about 3.3
APP 5'UTR act: APP 5'UTR luciferase reporter activation; AID 1276; hit rate 1% among 190,000; activation, % at 2 µM; SH-SY5Y APP 5'UTR luciferase reporter, luminescence; zero percent = DMSO vehicle wells;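 active = activation above a set limit, based on mean plus 3 SD of controls, cut at about 140% in these data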
STAT1 inh: inhibitors of IFN-gamma induced STAT1 signaling; NIH 3T3 STAT1-luciferase reporter, luminescence; hit rate 0.35% among 200,000; inhibition, % at 5.5 µM;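 active = inhibition above a set limit, the mean inhibition across all tested compounds plus 3 SD, cut at about 34% in these data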
STAT3 act-2: confirmation of STAT3 signaling activators; shares compounds with STAT3 act-1; U3A STAT3-luciferase reporter, IL-6 potentiation, luminescence; U3A cells lack STAT1; 100 means same as IL-6 alone; hit rate 64% among 1,200; potentiation (% of control), % at 5.7 µM; AID 1267;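 active = percent activation of the STAT3 luciferase reporter above a set limit taken from the earlier primary screen, cut at about 130% in these data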
NFkB act 2: counter-screen for STAT3 activators: NF-kappaB activation; activation (% of control), % at 5.7 µM; human cells, NF-kappaB reporter activation; shares compounds with STAT3 act-1; hit rate 11% among 1,200; in the data active = activation above about 120%;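 also: reporter induced by TNF-alpha stimulation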
STAT1 act-2: counter-screen for STAT3 activators: STAT1 activation; NIH 3T3 STAT1-luciferase reporter, IFN-gamma, luminescence; activation (% of control), % at 5.7 µM; AID 1318; shares compounds with STAT3 act-1; hit rate 13% among 1,200;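 active = activation above the solvent-only control well mean plus 3 SD, set per screening run, cut at about 120% in these data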
Each line names hits and unclear results; the compound was inactive in the other large screens (follow-up assays come after a bar, where shown). Rows were chosen to be rich in hits. Some 5.1% of all compounds tested hit in one or more screens of this group.

COC(=O)c1cc(Br)c(=O)n(-c2nccs2)c1	none
CCCc1cc(C(=O)Nc2cc(C)nn2-c2ccccc2)no1	none
O=C(COC(=O)/C=C/c1ccccc1[N+](=O)[O-])NC1CCS(=O)(=O)C1 (stereo not drawn)	STAT3 act-1 140 | STAT3 act-2 187 | NFkB act 2 inactive | STAT1 act-2 126
O=C1CC(/C=C/c2ccccn2)=Nc2ccccc2N1	none
O=C(O)C1CC=CCC1C(=O)Nc1ccc(S(=O)(=O)N2CCCc3ccccc32)cc1 (stereo not drawn)	STAT3 act-1 162 | STAT3 act-2 146 | NFkB act 2 inactive | STAT1 act-2 inactive
CC1CCN(c2nc(-c3ccncc3)nc3ccccc23)CC1	none
COc1ccc(S(=O)(=O)Nc2nc3c(s2)CCCC3)cc1	none
C=CCn1c(=O)c2ccccc2n2c(SCc3nc4ccccc4s3)nnc12	STAT3 act-1 144 | STAT3 act-2 142 | NFkB act 2 123 | STAT1 act-2 135
CC1CC(C)CN(S(=O)(=O)c2ccccc2[N+](=O)[O-])C1 (stereo not drawn)	none
COc1cc(OC)cc(-n2nnnc2SCC(=O)Nc2nc3c(s2)CCCC3)c1	none
Cn1nc(-c2ccc(Cl)cc2)c2cc(C(=O)N3CCN(c4ccccc4)CC3)sc21	STAT3 act-1 138 | STAT3 act-2 143 | NFkB act 2 inactive | STAT1 act-2 inactive
CCS(=O)(=O)Nc1ccc(C2=NN(S(C)(=O)=O)C(c3cccs3)C2)cc1 (stereo not drawn)	STAT3 act-1 137 | STAT3 act-2 inactive | NFkB act 2 inactive | STAT1 act-2 inactive
c1cc2c(cc1C1=Nn3c(nnc3C3CCCCC3)SC1)OCO2	none
c1ccc(-n2cnnc2SCc2nc3ccccc3s2)cc1	STAT3 act-1 140 | STAT3 act-2 152 | NFkB act 2 122 | STAT1 act-2 132
O=C1c2cccc3cccc(c23)C(=O)N1CCc1ccccc1	STAT3 act-1 147.4 | STAT3 act-2 192.6 | NFkB act 2 125.0 | STAT1 act-2 128.8
CCCCNC(=O)c1cc2c(-c3ccc(Cl)cc3)nn(C)c2s1	STAT3 act-1 138 | STAT3 act-2 151 | NFkB act 2 inactive | STAT1 act-2 inactive
COc1ccc(CCNc2cc(N3CCN(C(=O)c4ccc(C)cc4)CC3)ccc2[N+](=O)[O-])cc1OC	none
Cc1ccc(S(=O)(=O)Nc2ccc(O)c(Sc3ncn[nH]3)c2)cc1	none
Cc1cccc([N+](=O)[O-])c1NC(=O)CN(Cc1ccccc1)Cc1ccccc1	none
CC(=O)c1cc(C(=O)N2CCc3c([nH]c4ccccc34)C2CC(C)C)[nH]n1 (stereo not drawn)	STAT3 act-1 145.1 | STAT3 act-2 142.6 | NFkB act 2 inactive | STAT1 act-2 inactive
CC(=O)OCC(=O)[C@@]1(O)CC[C@H]2[C@@H]3CCC4=CC(=O)CC[C@]4(C)[C@H]3[C@@H](O)C[C@@]21C	none
O=C(Nc1cc(S(=O)(=O)N2CCCCC2)ccc1O)c1ccccc1NS(=O)(=O)c1ccc(F)cc1	none
COc1cc(C2C(C(=O)OC(C)C)=C(C)Nc3ncnn32)cc(OC)c1OC (stereo not drawn)	none (no result: APP 5'UTR act)
COCCNC(=O)c1cc2c(-c3ccc(Cl)cc3)nn(C)c2s1	STAT3 act-1 152 | STAT3 act-2 139 | NFkB act 2 inactive | STAT1 act-2 inactive
Cc1nn(-c2ccc(Cl)c(Cl)c2)c(=O)c2ccccc12	STAT3 act-1 146 | STAT3 act-2 138 | NFkB act 2 123 | STAT1 act-2 134
Cc1ccccc1NCc1ccccc1O	none
Cc1cc[n+](-c2[nH]c(=O)sc2/C=N/N=C(\[O-])c2ccccc2)cc1C	none
Cc1ccc(NC(=O)CN(C)CC(=O)Nc2ccc(N3CCOCC3)cc2)cc1F	none
NNc1nc2c(Cl)ccc(Cl)c2s1	STAT3 act-1 145.9 | STAT3 act-2 inactive | NFkB act 2 inactive | STAT1 act-2 inactive
CCN1CCCC1CNC(=O)c1cc2c(-c3ccc(Cl)cc3)nn(C)c2s1 (stereo not drawn)	STAT3 act-1 170 | STAT3 act-2 156 | NFkB act 2 inactive | STAT1 act-2 inactive
CCOC(=O)N1CCC(NC(=O)c2cc3c(-c4ccc(Cl)cc4)nn(C)c3s2)CC1	STAT3 act-1 151 | STAT3 act-2 inactive | NFkB act 2 inactive | STAT1 act-2 inactive
O=C(NCCc1ccccc1F)C1CCCN1S(=O)(=O)c1ccccc1 (stereo not drawn)	none
CCOc1ccc(C(=O)/C=C/c2ccc(SC)cc2)cc1	none
c1ccc(-n2cnnc2SCc2cn3ccsc3n2)cc1	none
COc1ccc(S(=O)(=O)N2CCCC(C(=O)N3CCCCCC3)C2)cc1 (stereo not drawn)	none
COc1ccc(O)c(C(=O)c2coc(=N)c(C(=O)Nc3ccc(SC(F)F)cc3)c2)c1	none
O=C(CCN1C(=O)c2ccccc2C1=O)Nc1ccc(-c2cn3ccsc3n2)cc1	none
FC(F)(F)c1ccc(C2Nc3cccc4cccc(c34)N2)cc1	STAT3 act-1 142.5 | STAT3 act-2 160.4 | NFkB act 2 inactive | STAT1 act-2 inactive
COc1cc(C)ccc1OCCOc1ccccc1Cl	none
CC(=O)c1sc(Nc2cccc(C)c2)nc1C	none
COc1cc(-c2nnc(CSc3nc4ccccc4s3)o2)cc(OC)c1OC	STAT3 act-1 137 | STAT3 act-2 inactive | NFkB act 2 inactive | STAT1 act-2 inactive
Cc1ccc(C2=CC(c3cccs3)n3nnnc3N2)cc1 (stereo not drawn)	STAT3 act-1 147 | STAT3 act-2 inactive | NFkB act 2 inactive | STAT1 act-2 inactive
O=c1cc(-c2ccccc2)[nH]n1-c1nc2ccccc2s1	STAT3 act-1 138 | STAT3 act-2 inactive | NFkB act 2 126 | STAT1 act-2 inactive
CCn1c(SCc2nc3ccccc3s2)nnc1-c1ccccc1	STAT3 act-1 171 | STAT3 act-2 145 | NFkB act 2 inactive | STAT1 act-2 134
Cc1ccc(CNC(=O)c2cc3c(-c4ccc(Cl)cc4)nn(C)c3s2)o1	STAT3 act-1 155 | STAT3 act-2 152 | NFkB act 2 inactive | STAT1 act-2 inactive
CCCC(=O)Nc1ccc(-c2cnc(-c3ccc(NC(=O)CCC)cc3)nc2)cc1	none
CCOC(=O)c1c(NC(=O)CSc2nnc3ccccn23)sc2c1CCC2	none
COc1cc(NC(=O)c2noc3c2CCC3)c(OC)cc1Cl	STAT3 act-1 146 | STAT3 act-2 157 | NFkB act 2 inactive | STAT1 act-2 inactive
